In ChEMBL document CHEMBL1133628, “Nonnucleoside human cytomegalovirus inhibitors: synthesis and antiviral evaluation of (chlorophenylmethyl)benzothiadiazine dioxide derivatives” (J Med Chem, 2000):

System: HEL
Test: Inhibition of cell growth in HEL cells.
Assay type: functional
Settings: Homo sapiens
Procedure, shortened: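 HEL fibroblasts seeded at 5×10^3 cells/well and left to proliferate 24 h, then given compound dilutions in duplicate. Incubated 3 days at 37 °C, 5% CO2; cells counted with a Coulter counter. CC50 is the concentration reducing cell growth by 50%.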

Point of comparison: `Nc1ccn(C[C@@H](CO)OCP(=O)(O)O)c(=O)n1` [CIDOFOVIR], CC50 317 µM. Against it:
- O=C1c2ccccc2N(Cc2ccc(Cl)c(Cl)c2)S(=O)(=O)N1Cc1ccccc1 — not separable, > 200 µM
- O=S1(=O)N=C(OCc2ccccc2)c2ccccc2N1Cc1ccc(Cl)c(Cl)c1 — not separable, > 200 µM
- O=C1c2ccccc2N(Cc2ccc(Cl)cc2)S(=O)(=O)N1Cc1ccccc1 — not separable, > 200 µM
- O=C1c2ccccc2N(Cc2ccccc2Cl)S(=O)(=O)N1Cc1ccccc1Cl — not separable, > 200 µM
- O=C1c2ccccc2N(Cc2ccccc2)S(=O)(=O)N1Cc1ccccc1Cl — not separable, > 200 µM
- C#CCOCN1c2ccccc2C(=O)N(Cc2ccccc2)S1(=O)=O — not separable, > 140 µM
- O=C1c2ccccc2N(Cc2ccccc2)S(=O)(=O)N1COCc1ccccc1 — not separable, > 98 µM
- O=C1c2ccccc2N(COCc2ccccc2)S(=O)(=O)N1Cc1ccccc1 — not separable, > 122 µM
- Nc1nc2c(ncn2COCCO)c(=O)[nH]1 [ACYCLOVIR] — higher, > 400 µM

System: not listed separately
Test: concentration required to reduce virus Human Cytomegalovirus (Davis)plaque formation by 50%
Assay type: functional
Settings: not given
Procedure, shortened: (§1)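 Confluent HEL fibroblasts were infected with 100 PFU cell-free HCMV, and residual virus was removed after 2 h. Cells were kept in MEM with 2% FCS and compound dilutions spaced 5-fold, in duplicate, for 7 days at 37 °C in 5% CO2. They were ethanol-fixed and Giemsa-stained, and cytopathic effect was scored microscopically. IC50 was interpolated from plots as the mean of two experiments.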

In the case of `O=S1(=O)N=C(OCc2ccc(Cl)cc2)c2ccccc2N1Cc1ccc(Cl)cc1`, the EC50 is reported as > 50 µM.

System: Human immunodeficiency virus 2
Test: In vitro inhibition of HIV-2(ROD) cytopathicity in CEM cells.
Assay type: functional, organism-based
Settings: Human immunodeficiency virus 2, CCRF-CEM
Procedure, shortened: (§2)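 CEM cells at 4×10^5 cells/mL infected with HIV-1 IIIB or HIV-2 ROD (stocks from MT-4 supernatants) at ~100 CCID50/mL, then immediately mixed with compound dilutions. Giant cell formation scored microscopically after 4 days; EC50 is the concentration inhibiting it by 50%. Triplicate assays.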

Point of comparison: `O=C1c2ccccc2N(Cc2ccccc2)S(=O)(=O)N1COCc1ccccc1`, EC50 20 µM. Against it:
- O=C1c2ccccc2N(Cc2ccc(Cl)c(Cl)c2)S(=O)(=O)N1Cc1ccccc1 — not separable, > 2 µM
- O=S1(=O)N=C(OCc2ccccc2)c2ccccc2N1Cc1ccc(Cl)c(Cl)c1 — not separable, > 10 µM
- O=C1c2ccccc2N(Cc2ccc(Cl)cc2)S(=O)(=O)N1Cc1ccccc1 — 2.5-fold lower, 8 µM
- O=C1c2ccccc2N(Cc2ccccc2Cl)S(=O)(=O)N1Cc1ccccc1Cl — not separable, > 10 µM
- O=C1c2ccccc2N(Cc2ccccc2)S(=O)(=O)N1Cc1ccccc1Cl — higher, > 250 µM
- C#CCOCN1c2ccccc2C(=O)N(Cc2ccccc2)S1(=O)=O — not separable, > 8 µM
- O=C1c2ccccc2N(COCc2ccccc2)S(=O)(=O)N1Cc1ccccc1 — not separable, > 8 µM

System: Human alphaherpesvirus 3
Test: In vitro inhibition of Thymidine Kinase deficient Varicella Zoster Virus (YS/R) plaque formation.
Assay type: functional, organism-based
Settings: not given
Procedure, shortened: (§3)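 Confluent HEL fibroblasts infected with VZV at 20 PFU; after a 2-h adsorption, residual virus removed and cells incubated in MEM with 2% FCS containing serial 5-fold compound dilutions, in duplicate. Fixed with ethanol after 5 days at 37 °C, 5% CO2, then Giemsa-stained; plaques counted microscopically. IC50 read graphically from plaque number (% of control); mean of two independent experiments.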

Point of comparison: `Nc1nc2c(ncn2COCCO)c(=O)[nH]1` [ACYCLOVIR], IC50 63 µM. Against it:
- O=C1c2ccccc2N(Cc2ccc(Cl)c(Cl)c2)S(=O)(=O)N1Cc1ccccc1 — 14-fold lower, 4.5 µM
- O=S1(=O)N=C(OCc2ccccc2)c2ccccc2N1Cc1ccc(Cl)c(Cl)c1 — not separable, > 50 µM
- O=C1c2ccccc2N(Cc2ccc(Cl)cc2)S(=O)(=O)N1Cc1ccccc1 — 26-fold lower, 2.4 µM
- O=C1c2ccccc2N(Cc2ccccc2Cl)S(=O)(=O)N1Cc1ccccc1Cl — 13-fold lower, 5 µM
- O=C1c2ccccc2N(Cc2ccccc2)S(=O)(=O)N1Cc1ccccc1Cl — not separable, > 50 µM
- C#CCOCN1c2ccccc2C(=O)N(Cc2ccccc2)S1(=O)=O — 1.8-fold lower, 36 µM
- O=C1c2ccccc2N(COCc2ccccc2)S(=O)(=O)N1Cc1ccccc1 — not separable, > 12 µM

System: Human alphaherpesvirus 3
Test: In vitro inhibition of Thymidine Kinase-Varicella Zoster Virus(YS) plaque formation.
Assay type: functional, organism-based
Settings: not given
Procedure, shortened: as §3

Point of comparison: `Nc1nc2c(ncn2COCCO)c(=O)[nH]1` [ACYCLOVIR], IC50 4.09 µM. Against it:
- O=C1c2ccccc2N(Cc2ccc(Cl)c(Cl)c2)S(=O)(=O)N1Cc1ccccc1 — higher, > 50 µM
- O=S1(=O)N=C(OCc2ccccc2)c2ccccc2N1Cc1ccc(Cl)c(Cl)c1 — higher, > 20 µM
- O=C1c2ccccc2N(Cc2ccc(Cl)cc2)S(=O)(=O)N1Cc1ccccc1 — 5.4-fold higher, 22 µM
- O=C1c2ccccc2N(Cc2ccccc2Cl)S(=O)(=O)N1Cc1ccccc1Cl — higher, > 50 µM
- O=C1c2ccccc2N(Cc2ccccc2)S(=O)(=O)N1Cc1ccccc1Cl — higher, > 20 µM
- O=C1c2ccccc2N(Cc2ccccc2)S(=O)(=O)N1COCc1ccccc1 — higher, > 12 µM

System: HEL
Test: In vitro alteration in cell morphology in HEL cells.
Assay type: functional
Settings: Homo sapiens
Procedure, shortened: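 Normal HEL cells exposed to compounds and examined microscopically; minimum cytotoxic concentration is the lowest giving a detectable change in cell morphology. Duplicate assays.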

Point of comparison: `O=C1c2ccccc2N(COCc2ccccc2)S(=O)(=O)N1Cc1ccccc1`, MCC 122 µM. Against it:
- O=C1c2ccccc2N(Cc2ccc(Cl)c(Cl)c2)S(=O)(=O)N1Cc1ccccc1 — 1.6-fold higher, 200 µM
- O=S1(=O)N=C(OCc2ccccc2)c2ccccc2N1Cc1ccc(Cl)c(Cl)c1 — 1.6-fold higher, 200 µM
- O=C1c2ccccc2N(Cc2ccc(Cl)cc2)S(=O)(=O)N1Cc1ccccc1 — not separable, > 5 µM
- O=C1c2ccccc2N(Cc2ccccc2Cl)S(=O)(=O)N1Cc1ccccc1Cl — not separable, > 20 µM
- O=C1c2ccccc2N(Cc2ccccc2)S(=O)(=O)N1Cc1ccccc1Cl — 1.6-fold higher, 200 µM
- C#CCOCN1c2ccccc2C(=O)N(Cc2ccccc2)S1(=O)=O — within 1.5-fold, 140 µM
- O=C1c2ccccc2N(Cc2ccccc2)S(=O)(=O)N1COCc1ccccc1 — 2.5-fold lower, 49 µM
- Nc1nc2c(ncn2COCCO)c(=O)[nH]1 [ACYCLOVIR] — higher, > 150 µM
- Nc1ccn(C[C@@H](CO)OCP(=O)(O)O)c(=O)n1 [CIDOFOVIR] — higher, > 159 µM

System: CCRF-CEM
Test: In vitro inhibition of CEM cell proliferation.
Assay type: functional
Settings: Homo sapiens
Procedure, shortened: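 CEM cell proliferation measured alongside the HIV assays; CC50 is the concentration reducing CEM cell proliferation by 50%.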

Point of comparison: `O=C1c2ccccc2N(COCc2ccccc2)S(=O)(=O)N1Cc1ccccc1`, CC50 25 µM. Against it:
- O=C1c2ccccc2N(Cc2ccc(Cl)c(Cl)c2)S(=O)(=O)N1Cc1ccccc1 — 1.5-fold lower, 16.4 µM
- O=S1(=O)N=C(OCc2ccccc2)c2ccccc2N1Cc1ccc(Cl)c(Cl)c1 — within 1.5-fold, 30.5 µM
- O=C1c2ccccc2N(Cc2ccc(Cl)cc2)S(=O)(=O)N1Cc1ccccc1 — within 1.5-fold, 19.7 µM
- O=C1c2ccccc2N(Cc2ccccc2Cl)S(=O)(=O)N1Cc1ccccc1Cl — 1.6-fold higher, 40.4 µM
- O=C1c2ccccc2N(Cc2ccccc2)S(=O)(=O)N1Cc1ccccc1Cl — higher, > 250 µM
- C#CCOCN1c2ccccc2C(=O)N(Cc2ccccc2)S1(=O)=O — within 1.5-fold, 23 µM
- O=C1c2ccccc2N(Cc2ccccc2)S(=O)(=O)N1COCc1ccccc1 — 4-fold higher, 100 µM

System: Human alphaherpesvirus 3
Test: In vitro inhibition of Thymidine Kinase deficient Varicella Zoster Virus (07/1) plaque formation.
Assay type: functional, organism-based
Settings: not given
Procedure, shortened: as §3

Point of comparison: `O=C1c2ccccc2N(Cc2ccc(Cl)cc2)S(=O)(=O)N1Cc1ccccc1`, IC50 11 µM. Against it:
- O=C1c2ccccc2N(Cc2ccc(Cl)c(Cl)c2)S(=O)(=O)N1Cc1ccccc1 — 2.5-fold higher, 27 µM
- O=S1(=O)N=C(OCc2ccccc2)c2ccccc2N1Cc1ccc(Cl)c(Cl)c1 — higher, > 50 µM
- O=C1c2ccccc2N(Cc2ccccc2Cl)S(=O)(=O)N1Cc1ccccc1Cl — higher, > 50 µM
- O=C1c2ccccc2N(Cc2ccccc2)S(=O)(=O)N1Cc1ccccc1Cl — higher, > 50 µM
- O=C1c2ccccc2N(Cc2ccccc2)S(=O)(=O)N1COCc1ccccc1 — higher, > 12 µM
- O=C1c2ccccc2N(COCc2ccccc2)S(=O)(=O)N1Cc1ccccc1 — higher, > 12 µM
- Nc1nc2c(ncn2COCCO)c(=O)[nH]1 [ACYCLOVIR] — 3.7-fold higher, 41 µM

System: not listed separately
Test: concentration required to reduce CEM cell proliferation by 50%
Settings: Homo sapiens

In the case of `O=S1(=O)N=C(OCc2ccc(Cl)cc2)c2ccccc2N1Cc1ccc(Cl)cc1`, the CC50 is reported as > 250 µM.

System: Human betaherpesvirus 5
Test: In vitro inhibition of HCMV (Davis) plaque formation.
Assay type: functional, organism-based
Settings: not given
Procedure, shortened: (§4)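 Confluent HEL fibroblasts infected with HCMV at 100 PFU of cell-free virus; after a 2-h adsorption, residual virus removed and cells incubated in MEM with 2% FCS containing serial 5-fold compound dilutions, in duplicate. Fixed with ethanol after 7 days at 37 °C, 5% CO2, then Giemsa-stained; cytopathic effect scored microscopically. IC50 read graphically from % cytopathicity; mean of two experiments.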

Point of comparison: `O=C1c2ccccc2N(Cc2ccc(Cl)c(Cl)c2)S(=O)(=O)N1Cc1ccccc1`, IC50 3.5 µM. Against it:
- O=S1(=O)N=C(OCc2ccccc2)c2ccccc2N1Cc1ccc(Cl)c(Cl)c1 — higher, > 50 µM
- O=C1c2ccccc2N(Cc2ccc(Cl)cc2)S(=O)(=O)N1Cc1ccccc1 — within 1.5-fold, 3 µM
- O=C1c2ccccc2N(Cc2ccccc2Cl)S(=O)(=O)N1Cc1ccccc1Cl — 14-fold higher, 50 µM
- O=C1c2ccccc2N(Cc2ccccc2)S(=O)(=O)N1Cc1ccccc1Cl — higher, > 50 µM
- Nc1ccn(C[C@@H](CO)OCP(=O)(O)O)c(=O)n1 [CIDOFOVIR] — 2.7-fold lower, 1.3 µM

System: Human alphaherpesvirus 3
Test: In vitro inhibition of Thymidine Kinase-Varicella-Zoster Virus(OKA) plaque formation.
Assay type: functional, organism-based
Settings: Human alphaherpesvirus 3, oka
Procedure, shortened: as §3

Point of comparison: `O=C1c2ccccc2N(Cc2ccc(Cl)cc2)S(=O)(=O)N1Cc1ccccc1`, IC50 18 µM. Against it:
- O=C1c2ccccc2N(Cc2ccc(Cl)c(Cl)c2)S(=O)(=O)N1Cc1ccccc1 — higher, > 50 µM
- O=S1(=O)N=C(OCc2ccccc2)c2ccccc2N1Cc1ccc(Cl)c(Cl)c1 — higher, > 50 µM
- O=C1c2ccccc2N(Cc2ccccc2Cl)S(=O)(=O)N1Cc1ccccc1Cl — higher, > 50 µM
- O=C1c2ccccc2N(Cc2ccccc2)S(=O)(=O)N1Cc1ccccc1Cl — higher, > 50 µM
- O=C1c2ccccc2N(Cc2ccccc2)S(=O)(=O)N1COCc1ccccc1 — not separable, > 12 µM
- Nc1nc2c(ncn2COCCO)c(=O)[nH]1 [ACYCLOVIR] — 4-fold lower, 4.53 µM

System: not listed separately
Test: concentration required to reduce virus HCMV (AD-169)plaque formation by 50%
Assay type: functional, Homo sapiens
Settings: not given
Procedure, shortened: as §1

For `O=S1(=O)N=C(OCc2ccc(Cl)cc2)c2ccccc2N1Cc1ccc(Cl)cc1`, the EC50 was > 50 µM.

System: Human betaherpesvirus 5
Test: In vitro inhibition of HCMV (AD-169) plaque formation.
Assay type: functional, organism-based
Settings: not given
Procedure, shortened: as §4

Point of comparison: `Nc1ccn(C[C@@H](CO)OCP(=O)(O)O)c(=O)n1` [CIDOFOVIR], IC50 0.58 µM. Against it:
- O=C1c2ccccc2N(Cc2ccc(Cl)c(Cl)c2)S(=O)(=O)N1Cc1ccccc1 — 5.7-fold higher, 3.3 µM
- O=S1(=O)N=C(OCc2ccccc2)c2ccccc2N1Cc1ccc(Cl)c(Cl)c1 — higher, > 50 µM
- O=C1c2ccccc2N(Cc2ccc(Cl)cc2)S(=O)(=O)N1Cc1ccccc1 — 6.9-fold higher, 4 µM
- O=C1c2ccccc2N(Cc2ccccc2Cl)S(=O)(=O)N1Cc1ccccc1Cl — higher, > 50 µM
- O=C1c2ccccc2N(Cc2ccccc2)S(=O)(=O)N1Cc1ccccc1Cl — higher, > 50 µM
- O=C1c2ccccc2N(COCc2ccccc2)S(=O)(=O)N1Cc1ccccc1 — 34-fold higher, 20 µM

System: Human immunodeficiency virus 1
Test: In vitro inhibition of HIV-1(IIIB) cytopathicity in CEM cells.
Assay type: functional, organism-based
Settings: Human immunodeficiency virus 1, CCRF-CEM
Procedure, shortened: as §2

Point of comparison: `O=C1c2ccccc2N(Cc2ccccc2)S(=O)(=O)N1COCc1ccccc1`, EC50 15 µM. Against it:
- O=C1c2ccccc2N(Cc2ccc(Cl)c(Cl)c2)S(=O)(=O)N1Cc1ccccc1 — not separable, > 2 µM
- O=S1(=O)N=C(OCc2ccccc2)c2ccccc2N1Cc1ccc(Cl)c(Cl)c1 — not separable, > 10 µM
- O=C1c2ccccc2N(Cc2ccc(Cl)cc2)S(=O)(=O)N1Cc1ccccc1 — 2.3-fold lower, 6.5 µM
- O=C1c2ccccc2N(Cc2ccccc2Cl)S(=O)(=O)N1Cc1ccccc1Cl — the same, 15 µM
- O=C1c2ccccc2N(Cc2ccccc2)S(=O)(=O)N1Cc1ccccc1Cl — higher, > 250 µM
- C#CCOCN1c2ccccc2C(=O)N(Cc2ccccc2)S1(=O)=O — not separable, > 8 µM
- O=C1c2ccccc2N(COCc2ccccc2)S(=O)(=O)N1Cc1ccccc1 — not separable, > 8 µM
